# PubChem BioAssay AID1381 (University of Pittsburgh Molecular Library Screening Center, 2008)
# Out of some 220,000 compounds screened, about 1,000 (0.45%) were called active. The sample holds actives, similar compounds and a random draw of the others, so the mix is not that of the screen.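 The calls were made as follows: active = plate z-score of nuclear minus cytoplasmic receptor signal below a set negative limit, without overly bright fluorescence or cell loss (cut at about -3.5 in these data, passing the limit was not always enough); inactive = the rest, inconclusive results apart.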
# Test: inhibitors of GR-EGFP nuclear translocation, primary screen, dynein cargo transport inhibitor project, imaging, high-content, 3617.4 mouse cells (AID 1381)
# Settings: stimulated with dexamethasone, 1 µM
# How it was run: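 medium = tetracycline-free induction medium containing charcoal-stripped FBS | probe or stimulus = dexamethasone, 1.0 µM final | timing = 48 h induction, then 1 h compound, then 30 min agonist, 37 °C | detection = automated 10x imaging of fixed Hoechst-stained cells | read-out basis = nuclear versus cytoplasmic GR-EGFP signal, averaged per well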
# [1] = measured here: cell count per field, at 20 µM
# [2] = measured here: cytoplasmic GR-EGFP intensity, at 20 µM, stronger effect = higher value
# [3] = measured here: nuclear GR-EGFP intensity, at 20 µM, stronger effect = lower value
# [4] = measured here: cell count per field, at 50 µM
# [5] = measured here: cytoplasmic GR-EGFP intensity, at 50 µM, stronger effect = higher value
# [6] = measured here: nuclear GR-EGFP intensity, at 50 µM, stronger effect = lower value
SMILES,"z-score (at 20 µM, stronger effect = lower value)",z-score [1],z-score [2],z-score [3],"z-score (at 50 µM, stronger effect = lower value)",z-score [4],z-score [5],z-score [6]
CCC(=O)Nc1cccc(C2=NOC3(C2)C[C@@H](C(N)=O)N(C(=O)c2cc([N+](=O)[O-])cc([N+](=O)[O-])c2C)C3)c1 (stereo partly specified),-0.341 (inactive),-0.348,-0.641,0.119,–,–,–,–
COc1ccc(NC(=O)CN(Cc2ccccc2)S(C)(=O)=O)cc1OC,0.347 (inactive),-0.496,0.00823,0.254,–,–,–,–
COc1ccc(CCNC(=O)C(Sc2ccccn2)c2ccccc2)cc1OC (stereo unspecified),1.23 (inactive),-0.867,-0.00233,0.852,–,–,–,–
O=C(CSc1ccccc1F)NC1CCS(=O)(=O)C1 (stereo unspecified),-0.432 (inactive),0.683,-0.305,0.2,–,–,–,–
CC(NC(=S)Nc1ccccc1)C1COc2ccccc2O1 (stereo unspecified),0.289 (inactive),0.134,-0.0607,0.355,–,–,–,–
Cc1ccc2nc(-c3ccncc3)cc(C(=O)Nc3ccc(OC(F)F)cc3)c2c1,-0.0501 (inactive),0.497,-0.311,-0.123,–,–,–,–
O=C(/C=C/c1cccs1)c1cc(Cl)ccc1OC(=O)N1CCOCC1,-4.66 (active),0.865,0.34,-2.08,–,–,–,–
CC(=O)N/C(=C\c1ccc(F)cc1)C(=O)NC(Cc1ccccc1)C(=O)O (stereo unspecified),-0.458 (inactive),0.748,-0.217,0.179,–,–,–,–
Cc1nc(-c2nnc(SCC(=O)Nc3cc(C(F)(F)F)cc(C(F)(F)F)c3)n2C)cs1,0.49 (inactive),-0.365,-0.261,0.826,–,–,–,–
O=C(CCCOc1ccccc1)NCc1ccco1,0.563 (inactive),-0.922,-0.00359,0.541,–,–,–,–
CCCC1NC(=S)NC(C)=C1C(C)=O (stereo unspecified),0.661 (inactive),0.486,-0.194,0.234,–,–,–,–
Nc1ccccc1SCc1cc([N+](=O)[O-])cc2c1OCOC2,-0.839 (inactive),0.822,3.91,0.0233,–,–,–,–
CC(=O)Nc1ccc(S(=O)(=O)NCC(=O)OCc2cc(=O)oc3ccc4ccccc4c23)cc1,0.304 (inactive),-0.781,-0.141,-0.169,–,–,–,–
CCOC(=O)c1cc2c(ccn2C)n1CC(=O)N1CCC(C)CC1,–,–,–,–,-0.704 (inactive),0.841,-0.262,-1.05
O=C(NCCc1ccccc1)Oc1ccc(Cl)cc1,-0.396 (inactive),0.0482,-0.223,-0.459,–,–,–,–
COc1cc(/C=N\NC(=O)CNC(=O)c2cccc([N+](=O)[O-])c2)ccc1O,2.51 (inactive),-1.15,0.0365,1.56,–,–,–,–
O=C(NNS(=O)(=O)Cc1ccccc1)c1ccc([N+](=O)[O-])cc1,-0.775 (inactive),0.134,-0.751,-0.634,–,–,–,–
Clc1ccc(CN2CCN(/N=C/c3cccnc3)CC2)cc1,-0.266 (inactive),0.201,-0.295,-0.167,–,–,–,–
O=[N+]([O-])c1cccc(-c2nnc3c4ccccc4c4ccccc4n23)c1,-0.00649 (inactive),0.483,1.22,0.469,–,–,–,–
CC(=O)NCC(=O)N1CCCC(C(=O)c2ccc3c4c(cccc24)CC3)C1 (stereo unspecified),0.368 (inactive),-0.117,-0.201,0.261,–,–,–,–
Cc1ccc(-c2cc(C(=O)NCC3CCCO3)c3ccccc3n2)o1 (stereo unspecified),–,–,–,–,-4.29 (active),0.456,0.668,-1.96
C=CS(=O)c1sc(Cl)c(N2CCOCC2)c1[N+](=O)[O-] (stereo unspecified),-5.81 (active),-1.51,2.63,-2.55,–,–,–,–

SMILES,"z-score (at 20 µM, stronger effect = lower value)",z-score [1],z-score [2],z-score [3],"z-score (at 50 µM, stronger effect = lower value)",z-score [4],z-score [5],z-score [6]
O=C(/C=C/c1ccccc1)c1ccccc1O,-0.596 (inactive),0.171,-0.18,0.0198,–,–,–,–
O=C(Nc1ccccc1Cl)/C(Cl)=C(\Cl)S(=O)c1ccccc1 (stereo unspecified),-7.75 (active),0.218,2.93,-2.78,–,–,–,–
CCn1c(SCc2cc(=O)n3ccsc3n2)nc2ccccc21,-0.0624 (inactive),-0.534,-0.319,0.783,–,–,–,–
CCN(CC)c1ccc2cc(C(=O)O)c(=O)oc2c1,0.513 (inactive),-0.14,-0.259,0.0952,–,–,–,–
COc1ccc(CCc2nnc(CCC(=O)NCc3cnn(-c4ccccc4C)c3)o2)cc1,1.76 (inactive),-1.6,-0.0906,1.43,–,–,–,–
O=C(CCc1nnc(CCCCc2ccccc2)o1)NC(c1cccnc1)C(F)(F)F (stereo unspecified),-0.699 (inactive),1.17,-0.266,-0.517,–,–,–,–
CCN(CC)C(=O)CN(c1cccc([N+](=O)[O-])c1)S(=O)(=O)c1ccccc1,-0.611 (inactive),0.944,-0.266,-0.263,–,–,–,–
COc1cc2c(cc1O)C(SC)=NC(C)(C)C2,–,–,–,–,-4 (active),-1.21,2.4,-1.15
O=C(NCCCN1CCCCC1)c1ccc2c(c1)NC(=O)C(N1CCOCC1)S2 (stereo unspecified),0.104 (inactive),-0.224,-0.224,-0.851,–,–,–,–
CSc1nc2c(c(=O)[nH]1)C(c1cccc(Cl)c1Cl)CC(=O)N2 (stereo unspecified),-0.956 (inactive),0.453,-0.232,-0.546,–,–,–,–
Cc1cc(C)c(C#N)c(SCc2[nH]nc3c2C(c2ccccc2)C(C#N)=C(N)O3)n1 (stereo unspecified),-0.933 (inactive),1.23,-0.0183,-0.255,–,–,–,–
COc1ccc(C(C#N)N2N=C(C)CC2(C)C)cc1 (stereo unspecified),-0.0116 (inactive),-0.511,-0.208,-0.808,–,–,–,–
O=C1c2cccc3cc(Br)cc(c23)C(=O)N1Nc1ccccc1,0.228 (inactive),0.252,-0.199,0.671,–,–,–,–
CCOc1ccccc1N1CCN(C(=O)COc2ccc3c(C)cc(=O)oc3c2)CC1,1.35 (inactive),-0.138,-0.356,0.787,–,–,–,–
Cc1ccc(Cn2c(C)nc3c(c2=O)c2nc4ccccc4nc2n3Cc2ccco2)cc1,–,–,–,–,-4.55 (active),-0.433,0.482,-1.83
O=Cc1cn(Cc2ccccc2)nc1-c1cccnc1,-0.988 (inactive),0.721,-0.215,-0.566,–,–,–,–
Clc1cccc(-c2nc3nc4ccccc4nc3n2Cc2ccco2)c1,-4.09 (active),0.0368,2.09,-1.78,–,–,–,–
CC(Nc1ccccc1)c1cccnc1 (stereo unspecified),-0.716 (inactive),0.0401,-0.305,-0.598,–,–,–,–
C=CCn1cc(C(=O)NCc2ccc(Cl)cc2)c(=O)c2cc(S(=O)(=O)N(CC)CC)ccc21,0.479 (inactive),-0.781,-0.191,1.32,–,–,–,–
COc1ccc(CN(Cc2ccc(OC)cc2)C(=O)c2cccs2)cc1,-0.594 (inactive),0.82,-0.256,-0.492,–,–,–,–
O=C(Nn1c(SCc2ccc([N+](=O)[O-])cc2)nc2ccccc2c1=O)c1ccc(F)cc1,-0.621 (inactive),3.84,-0.327,-0.596,–,–,–,–
CCOC(=O)CN(Cc1ccc(OC)c(OC)c1)S(=O)(=O)c1ccc(OC)cc1,-0.369 (inactive),0.666,-0.0278,0.0349,–,–,–,–
